Screens (PubChem)
LEDGF integ inh: blocks HIV-1 LEDGF/p75-dependent DNA integration; TR-FRET IN-LEDGF/p75 DNA integration, Eu/Cy5; inhibition, % at 3.7 µM; 370,000 tested, 0.64% active; AID 743269;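 active means inhibition above the screen-wide mean plus 3 SD, cut at about 13% in these data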;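 further: signal is the Cy5 over europium emission ratio at 671 and 618 nm; 0% = plate median of compound wells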
UHRF1 MBD2 ctr: UHRF1 methyl-DNA binding inhibition | Q96T88 | UHRF1 binding to methylated oligo, TR-FRET | inhibition, % at 4.4 µM | 370,000 tested, 0.75% active | AID 687016; in the data active means inhibition above about 21%;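 further: UHRF1 SRA domain binding a hemimethylated CpG hairpin DNA probe; 0% = median of test compound wells and 100% = reference inhibitor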
ARFGAP1 inh: inhibits rat ARF GTPase activating protein 1 | Q62848 | Arfgap1-stimulated ARF1 GTP hydrolysis, GDP FP detection | inhibition, % at 16.5 µM | 360,000 tested, 0.26% active;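 active means inhibition above a per-plate limit, mean inhibition of low control wells plus 3 SD, cut at about 25% in these data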;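 further: 0% = DMSO wells with enzyme and 100% = wells lacking Arfgap1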
Target sequence (Q62848 1-136 limits assumed): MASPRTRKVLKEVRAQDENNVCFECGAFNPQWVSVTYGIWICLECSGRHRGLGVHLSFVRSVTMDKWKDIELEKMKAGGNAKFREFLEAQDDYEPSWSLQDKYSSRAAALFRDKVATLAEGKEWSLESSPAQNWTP
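Material – truncated rat Arfgap1 GAP domain · Buffer or medium – HEPES-based buffer, pH 7.5 · Reagent – human ARF1(Δ1-17)-GTP substrate · Dosing – 16.5 µM single point, 1.26% DMSO · Schedule – GTP hydrolysis reaction 2 h at 25 °C · Technique – GDP detection by fluorescence polarization · Benchmarks – No-Arfgap1 wells (100%) versus DMSO full-reaction wells (0%) · Repeats – single replicate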
TCR CD3 inh: human TCR-CD3 binding inhibition; TAMRA-labeled TCR probe fluorescence, biochemical; inhibition, % at 9.4 µM; 360,000 tested, 0.37% active; AID 651800; in the data active means inhibition above about 19%;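 further: recombinant mutant TCR 2C K166C tagged with TAMRA read by polarization; 0% = receptor in buffer alone and 100% = receptor with positive control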
MBD2 DNA inh: blocks human MBD2 binding to methylated DNA; TR-FRET, MBD2 binding to methylated oligonucleotide; 370,000 tested, 0.31% active; inhibition, % at 4.4 µM; AID 686964; Q9UBB5; in the data active means inhibition above about 13%
ASAP1 GAP inh: ASAP1 ArfGAP inhibition; Q9ULH1; ASAP1-stimulated ARF1 GTP hydrolysis, GDP FP detection; inhibition, % at 16.5 µM; 360,000 tested, 0.19% active; in the data active means inhibition above about 25%;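 further: 0% = vehicle with enzyme and substrate and 100% = no enzyme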
Target sequence (Q9ULH1 325-724 limits assumed): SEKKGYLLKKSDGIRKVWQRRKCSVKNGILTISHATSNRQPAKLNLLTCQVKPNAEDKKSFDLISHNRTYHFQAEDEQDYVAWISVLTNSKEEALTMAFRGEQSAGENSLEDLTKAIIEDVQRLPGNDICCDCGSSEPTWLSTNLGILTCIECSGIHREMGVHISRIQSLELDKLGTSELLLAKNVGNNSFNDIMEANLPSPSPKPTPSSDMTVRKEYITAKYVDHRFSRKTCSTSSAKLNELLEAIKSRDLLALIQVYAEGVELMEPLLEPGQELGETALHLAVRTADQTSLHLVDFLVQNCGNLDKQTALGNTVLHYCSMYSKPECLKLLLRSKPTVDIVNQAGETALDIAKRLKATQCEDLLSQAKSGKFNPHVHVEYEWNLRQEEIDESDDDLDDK
IN multimer act: counter-screen for LEDGF/p75 integration inhibitors: HIV-1 integrase multimerization activators. shares compounds with LEDGF integ inh. 2,000 tested, 17% active. activation, % at 7.7 µM. AID 1053131. TR-FRET HIV-1 integrase multimerization, biochemical; in the data active means activation above about 8.9%
TRFRET interf: optically interferes with TR-FRET readout in LEDGF counter-screen; inhibition, % at 7.7 µM; 2,000 tested, under 10 active; shares compounds with LEDGF integ inh; TR-FRET optical interference counterscreen, HIV-1 IN multimerization;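 active means inhibition above the mean over all tested compounds plus 3 SD, which no compound reached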;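 further: 0% = integrase with antibodies and DMSO and 100% = antibodies without integrase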
LEDGF integ conf: confirmation of HIV-1 LEDGF/p75-dependent integration inhibitors; shares compounds with LEDGF integ inh; TR-FRET LEDGF/p75-dependent HIV-1 integration, biochemical; inhibition, % at 3.7 µM; 2,000 tested, 36% active; AID 1053136; in the data active means inhibition above about 14%
* marks the source's active call; other numbers are inactive results; . = no result given. Shown are actives, neighbours in structure and some others; about 2% of the full set was active somewhere.

SMILES | LEDGF integ inh | UHRF1 MBD2 ctr | ARFGAP1 inh | TCR CD3 inh | MBD2 DNA inh | ASAP1 GAP inh | IN multimer act | TRFRET interf | LEDGF integ conf
COCCNc1nc(SC)nc2sc3c(c12)CCN(C)C3 | -1 | 2 | -2 | -5 | 3 | -6 | . | . | .
O=C1C[C@@H](C(=O)Nc2ccc(Cl)cc2)[C@@H](c2ccccc2)O1 | -4 | 0 | . | . | 7 | . | . | . | .
Cc1cc(C)n(-c2nc3ccccc3nc2NCCc2ccccc2)n1 | 21* | 2 | 9 | -5 | 0 | 7 | 0 | 0 | 2
CCCCSCc1[nH]c(=O)[nH]c1C(=O)CCCCC(=O)OCC | 10 | 1 | 0 | 8 | 0 | -15 | . | . | .
Cc1c(C(=O)NCc2cccc(Cl)c2)sc(=O)n1Cc1cccc(F)c1 | 1 | 0 | -3 | 2 | -4 | 6 | . | . | .
CCOc1ccc(C(=O)N2CCCC2)cc1OC | 3 | 0 | -5 | 4 | 5 | 14 | . | . | .
Oc1ccc(NC(=S)Nc2ccc(O)cc2)cc1 | 17* | -5 | -1 | 13 | -4 | -10 | 6 | -28 | 1
COc1cc(/C=N/NC2=NCCCCC2)ccc1O | 2 | 1 | 0 | -7 | -4 | 18 | . | . | .
CCOc1ccc(NC(=O)CC(NC(C)=O)c2ccccc2)cc1S(=O)(=O)N1CCCC1 (stereo not given) | 14* | 6 | -7 | 0 | -5 | 11 | 0 | -2 | -2
O=C1NC(=Nc2ccc(O)cc2)S/C1=C\C=C\c1ccco1 | 39* | 5 | 0 | 7 | -5 | 0 | 18* | -93 | 53*
CCC(CO)Oc1cc(NC(=O)c2ccc(N)cc2)c2ncn(C(C)C)c2c1 (stereo not given) | 14* | 18 | -8 | 1 | 6 | 10 | 1 | -3 | 25*
O=[N+]([O-])c1ccc(/C=C/c2ccncc2)cc1 | 3 | 1 | 10 | 2 | 3 | 2 | . | . | .
CC(=O)NC(c1ccccc1)c1nc(-c2cccnc2)cs1 (stereo not given) | -1 | -2 | -6 | 3 | -3 | -2 | . | . | .
Fc1ccc2cc(C3=CCCCC3)ncc2c1 | 10 | 10 | -8 | 12 | 6 | 5 | . | . | .
Cc1ccc(NC(=O)COC(=O)c2ccc(-n3nc(C)cc3C)cc2)c(F)c1 | 0 | 1 | -3 | -1 | 2 | 9 | . | . | .
O=C(O)c1ccc2c(c1)C(=O)N([C@H](Cc1cccc3ccccc13)C(=O)O)C2=O | -3 | 0 | 3 | -9 | 3 | 4 | . | . | .
Cc1cc2cc(CNC(=O)Cc3ccc([N+](=O)[O-])cc3)ccc2n1C | -2 | 0 | 3 | 5 | -1 | 4 | . | . | .
CCOc1ccccc1NC(=O)CCS(=O)(=O)c1ccc(OC)cc1 | 0 | 1 | 11 | 1 | 5 | -1 | . | . | .
CN(C)C(CNC(=O)c1ccc(NC(=O)CC#N)cc1)c1ccccc1 (stereo not given) | -5 | -2 | -1 | 3 | -1 | -8 | . | . | .
CCOc1cc(N2CCOCC2)c(OCC)cc1NC(=O)CSc1ncccc1C(=O)O | 29* | 2 | -1 | -3 | -8 | 1 | 2 | -9 | 3
CCOc1ccccc1NC(=O)CN1CCC(NC(=O)c2ccccc2C)CC1 | 21* | -2 | -24 | -4 | -4 | 4 | -2 | 11 | -6
Cc1ccc(S(=O)(=O)Nc2ccc(Br)cc2/C=N/n2cnnc2)cc1 | 17* | 19 | -19 | -2 | 9 | -2 | 0 | 0 | 28*
CCN1CCN(C(c2ccccc2)c2nnnn2Cc2ccc3c(c2)OCO3)CC1 (stereo not given) | 25* | 3 | 2 | -1 | 3 | -4 | -1 | 6 | 3
CC(=O)NC1C(=O)N(CCN2CCOCC2)c2ccc(Br)cc21 (stereo not given) | 16* | -3 | -11 | 3 | -3 | -20 | 0 | -2 | 37*
Cc1ccc2c(c1)-c1c(cnn1CC(=O)NCCc1ccc(O)cc1)CO2 | -1 | -1 | . | . | 5 | . | . | . | .
SMILES | LEDGF integ inh | UHRF1 MBD2 ctr | ARFGAP1 inh | TCR CD3 inh | MBD2 DNA inh | ASAP1 GAP inh | IN multimer act | TRFRET interf | LEDGF integ conf
COCCCNC(=O)/C(C#N)=C/c1ccc(OCC(=O)O)c(OC)c1 | 17* | 34* | -4 | 4 | 7 | -10 | 23* | -115 | 36*
CC1CCN(S(=O)(=O)CCNC(=O)c2ccc(F)cc2)CC1 | 6 | 1 | -8 | -1 | 1 | -1 | . | . | .
C[C@H]1COc2cc(N3CCCC3)ccc2S(=O)(=O)N1 | -3 | 2 | 14 | -1 | -3 | 6 | . | . | .
S=C(NCc1ccco1)Nc1ccc(Br)cn1 | 1 | -3 | 4 | 1 | -4 | 2 | . | . | .
O=C(NN1CCOCC1)c1ccc(Cl)cc1[N+](=O)[O-] | -1 | 4 | -10 | -6 | -2 | 4 | . | . | .
COc1ccc(-c2cc(=O)[nH][nH]2)cc1 | 15* | -6 | -3 | 5 | 0 | -11 | 3 | -9 | 3
COc1cc(C(=O)Nc2nc(C)cc(C)n2)cc(OC)c1OC | 59* | 1 | 8 | 0 | 0 | 2 | 0 | 0 | -6
O=C(NCc1ccccn1)c1cccc(S(=O)(=O)Nc2ccccc2Cl)c1 | -1 | 15 | 17 | -2 | 4 | 5 | . | . | .
Cn1cc(SCC(=O)NC2CCCC2)c2ccccc21 | 4 | 0 | -2 | -2 | 1 | 4 | . | . | .
CCCCOCCCNC(=O)C[C@H]1C[C@@]2(C(=O)OC)C(=C[C@H](C3CCCC3)O[C@@H]2C)N(Cc2cccc3ccccc23)C1=O | -3 | 2 | . | . | -4 | . | . | . | .
O=C1Nc2ccc(S(=O)(=O)N3CCCC3C(=O)O)c3cccc1c23 (stereo not given) | 14* | 1 | 12 | 1 | -5 | 5 | -2 | 10 | -6
COc1ccc(CCNC(=O)Cc2ccccc2)cc1OC | -5 | 0 | 20 | 7 | -2 | -21 | . | . | .
O=C(O)c1ccc(/C=N/Nc2ccc(Cl)nn2)cc1 | 21* | 1 | 1 | 1 | 3 | -7 | 1 | -5 | 1
